These results are taken from ChEMBL document CHEMBL3400092 (2015).

Calls of active or inactive are those of the source. The calls are words filed in the database; no cut-off is given here.

One test has as its system CL1-5. The test is described as follows: Reduction in total wild type EGFR levels in gefinitib-insensitive and 24 hrs serum starved human CL1-5 cells at 10 uM pre-incubated for 1 hr before EGF stimulation for 30 mins by Western blot method. The class given is functional. The essentials: (§1)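 Cells in RPMI-1640 with 10% FBS were plated at 1×10^6 per 10-cm dish, cultured overnight, then kept serum-free for 24 h. They were pre-treated with 10 μM compound for 1 h, serum-free, then stimulated with EGF 20 ng/mL (20 min in methods, 30 min in legend). Whole-cell lysates, 40 μg/lane, were run on 10% SDS-PAGE, blotted to PVDF, probed for pan-EGFR and pEGFR (Tyr1068), and detected by ECL.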

The subject of a further test is NCI-H1975. As to the kind of experiment: Reduction in total EGFR L858R and T790M mutant levels in gefinitib-resistant and 24 hrs serum starved human NCI-H1975 cells at 10 uM pre-incubated for 1 hr before EGF stimulation for 30 mins by Western blot method. It counts as functional, cell-based. The essentials:
as §1
Background: In western blotting, separated proteins are transferred to a membrane and probed.

The test system of a further test is IEC-18. The test is described as follows: (§2) Cytoprotective activity against 40 uM gefitinib-induced cytotoxicity in rat IEC-18 cells assessed as restoration of cell viability at 5 uM incubated for 24 hrs by MTT assay. It counts as functional. The method in brief:
(§3)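 IEC-18 rat intestinal epithelial cells, kept in DMEM with 10% FBS, were seeded at 5×10^3 cells/well and co-treated with compound and gefitinib for 24 h. Stocks were in DMSO, with final DMSO below 0.1%. MTT (0.5 mg/mL) was added for 1.5 h, then DMSO, and absorbance was read at 570 nm. Viability was expressed as proliferative index (%) relative to untreated cells (100%). Triplicate; Student t-test.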

Test [1] deals with Epidermal growth factor receptor (Homo sapiens) (UniProt P00533). The following applies: CL1-5, at 10 µM.
For test [2], the system named is Epidermal growth factor receptor (Homo sapiens), P00533 [L858R,T790M]. The following applies: NCI-H1975, at 10 µM.
Test [3] in a line: as §2. The class given is functional. The method in brief:
as §3

Sequence of Epidermal growth factor receptor (Homo sapiens) (P00533 whole entry): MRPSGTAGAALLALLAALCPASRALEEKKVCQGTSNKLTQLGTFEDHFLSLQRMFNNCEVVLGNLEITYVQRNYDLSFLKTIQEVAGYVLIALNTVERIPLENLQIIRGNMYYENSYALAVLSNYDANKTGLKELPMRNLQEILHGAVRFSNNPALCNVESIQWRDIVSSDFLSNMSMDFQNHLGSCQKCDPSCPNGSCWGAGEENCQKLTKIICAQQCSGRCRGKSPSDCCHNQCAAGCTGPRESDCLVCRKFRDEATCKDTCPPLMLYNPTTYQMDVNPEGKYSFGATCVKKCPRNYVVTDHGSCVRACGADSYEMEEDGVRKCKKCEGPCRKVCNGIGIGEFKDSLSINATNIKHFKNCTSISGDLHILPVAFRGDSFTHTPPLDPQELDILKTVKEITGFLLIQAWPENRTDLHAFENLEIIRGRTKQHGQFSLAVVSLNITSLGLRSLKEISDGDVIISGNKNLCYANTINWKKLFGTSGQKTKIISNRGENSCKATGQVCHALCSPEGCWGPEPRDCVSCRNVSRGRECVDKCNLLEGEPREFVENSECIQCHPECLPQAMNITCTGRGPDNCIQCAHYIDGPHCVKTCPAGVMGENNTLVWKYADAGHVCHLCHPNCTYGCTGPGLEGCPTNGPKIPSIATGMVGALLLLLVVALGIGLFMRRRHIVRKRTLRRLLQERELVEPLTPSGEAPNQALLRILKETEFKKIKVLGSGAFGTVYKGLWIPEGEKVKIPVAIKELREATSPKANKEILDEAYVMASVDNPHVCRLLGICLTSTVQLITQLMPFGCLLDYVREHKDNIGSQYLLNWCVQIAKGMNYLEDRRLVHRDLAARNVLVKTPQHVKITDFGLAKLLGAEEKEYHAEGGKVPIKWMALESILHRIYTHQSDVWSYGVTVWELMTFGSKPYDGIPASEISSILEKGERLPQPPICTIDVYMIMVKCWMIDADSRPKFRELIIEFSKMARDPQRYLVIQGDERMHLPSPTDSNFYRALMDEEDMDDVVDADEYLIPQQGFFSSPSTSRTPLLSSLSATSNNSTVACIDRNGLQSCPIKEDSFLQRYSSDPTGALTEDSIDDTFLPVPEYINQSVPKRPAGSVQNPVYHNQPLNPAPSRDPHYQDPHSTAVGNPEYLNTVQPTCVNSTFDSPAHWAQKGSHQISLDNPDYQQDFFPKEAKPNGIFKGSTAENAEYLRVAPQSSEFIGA
Sequence of Epidermal growth factor receptor (Homo sapiens), P00533 [L858R,T790M] (P00533 whole entry T790M/L858R, looked up): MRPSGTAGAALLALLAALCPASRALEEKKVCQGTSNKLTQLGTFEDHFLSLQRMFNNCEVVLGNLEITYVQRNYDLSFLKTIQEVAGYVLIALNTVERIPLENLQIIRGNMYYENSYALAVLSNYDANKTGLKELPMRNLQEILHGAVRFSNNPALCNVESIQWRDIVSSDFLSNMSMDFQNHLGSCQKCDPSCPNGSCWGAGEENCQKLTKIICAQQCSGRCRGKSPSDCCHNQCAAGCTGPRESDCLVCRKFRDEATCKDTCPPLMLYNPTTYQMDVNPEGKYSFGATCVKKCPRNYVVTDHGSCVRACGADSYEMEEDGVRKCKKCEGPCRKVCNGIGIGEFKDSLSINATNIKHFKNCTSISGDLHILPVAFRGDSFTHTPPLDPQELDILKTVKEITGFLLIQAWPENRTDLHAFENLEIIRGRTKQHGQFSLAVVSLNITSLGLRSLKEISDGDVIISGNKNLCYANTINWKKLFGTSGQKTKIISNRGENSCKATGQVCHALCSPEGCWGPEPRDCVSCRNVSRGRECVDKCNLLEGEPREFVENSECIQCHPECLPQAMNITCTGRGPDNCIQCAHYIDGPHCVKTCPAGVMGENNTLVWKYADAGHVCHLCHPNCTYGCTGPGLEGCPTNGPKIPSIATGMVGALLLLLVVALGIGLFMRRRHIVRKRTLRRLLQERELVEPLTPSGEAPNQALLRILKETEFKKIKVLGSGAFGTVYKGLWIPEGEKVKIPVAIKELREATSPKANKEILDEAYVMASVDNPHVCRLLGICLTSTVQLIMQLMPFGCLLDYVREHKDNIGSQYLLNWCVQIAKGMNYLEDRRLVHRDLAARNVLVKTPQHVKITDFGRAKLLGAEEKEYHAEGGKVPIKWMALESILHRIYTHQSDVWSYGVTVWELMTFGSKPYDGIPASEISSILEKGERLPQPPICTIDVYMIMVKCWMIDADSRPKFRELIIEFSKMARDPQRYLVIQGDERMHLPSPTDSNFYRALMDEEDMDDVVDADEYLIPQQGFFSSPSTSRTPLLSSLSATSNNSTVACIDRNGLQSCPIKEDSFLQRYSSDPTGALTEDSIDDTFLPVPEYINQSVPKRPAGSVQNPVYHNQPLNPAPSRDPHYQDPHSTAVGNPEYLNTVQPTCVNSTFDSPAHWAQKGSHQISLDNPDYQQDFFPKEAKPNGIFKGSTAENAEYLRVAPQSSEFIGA

In the case of `COc1cc(/C=C/C(=O)CC(=O)/C=C/c2ccc(O)c(OC)c2)ccc1O`, the inhibition entry in the test on CL1-5 and with NCI-H1975 was “Active” each time. For the same compound, the result in the test on IEC-18 was Active.
For `COc1ccc(/C=C/C(=O)/C=C(O)/C=C/c2ccc(OC)c(OC)c2)cc1O`, the inhibition entry (in the test on CL1-5; in the test on NCI-H1975; in test [1]; in test [2]) was “Active” in each case. Further, the outcome in the test with IEC-18 was Active.
For the compound `O=C(/C=C(O)/C=C/c1ccc(O)c(O)c1)/C=C/c1ccc(O)c(O)c1`, the inhibition entry (in the test with CL1-5; in test [1]; in test [2]) was “Active” throughout. In addition, the inhibition entry in the test on NCI-H1975 is “inactive”. Further, in test [3], the Activity entry was “<=80%”.
On to `COc1cc(/C=C/C(O)=C/C(=O)/C=C/c2ccc(OC)c(OC)c2)ccc1O`, for which the inhibition result (with CL1-5; in the test with NCI-H1975; in test [1]; in test [2]) was “Active” throughout. The result in the test on IEC-18 was Active.
As to `COc1ccc(/C=C/C(=O)/C=C(O)/C=C/c2ccc(OC)c(OC)c2)cc1OC`, the inhibition result (in the test on CL1-5; in the test on NCI-H1975; in test [1]; in test [2]) was “Active” each time. Also, in the test on IEC-18, the result was Active.
`CCOC(=O)CC/C(C(=O)/C=C/c1cc(OC)c(O)c(OC)c1)=C(O)\C=C\c1cc(OC)c(O)c(OC)c1`: the inhibition entry (in the test with CL1-5; in the test on NCI-H1975; in test [1]; in test [2]) was “inactive” in each case.
With `COc1cc(/C=C/C(O)=C/C(=O)/C=C/c2ccc(O)c(O)c2)ccc1O`, the inhibition entry (with CL1-5; in test [1]) was “inactive” throughout. Besides, the inhibition entry (in the test with NCI-H1975; in test [2]) was “Active” each time.
With `CCOC(=O)CCCOc1ccc(/C=C/C(=O)/C=C(O)/C=C/c2ccc(OCCCC(=O)OCC)c(OC)c2)cc1OC`, the inhibition entry (in the test with CL1-5; with NCI-H1975; in test [1]; in test [2]) was “inactive” in each case.
For the compound `COc1cc(/C=C/C(=O)/C(CCC(=O)O)=C(O)/C=C/c2ccc(OCCCC(=O)O)c(OC)c2)ccc1OCCCC(=O)O`, the inhibition result (in the test with CL1-5; in the test on NCI-H1975; in test [1]; in test [2]) was “inactive” in each case.
In the case of `CCOC(=O)CC/C(C(=O)/C=C/c1ccc(OCC(=O)OC)c(OC)c1)=C(O)\C=C\c1ccc(OCC(=O)OC)c(OC)c1`, the inhibition entry (in the test on CL1-5; in the test on NCI-H1975; in test [1]; in test [2]) was “inactive” in each case.
As for `COc1ccc(/C=C/C(=O)/C=C(O)/C=C/c2ccc(OC)c(OC)c2OC)cc1OC`, the inhibition entry (with CL1-5; in the test with NCI-H1975; in test [1]; in test [2]) was “Active” each time.
Take `CCOC(=O)CC/C(C(=O)/C=C/c1ccc(O)c(O)c1)=C(O)\C=C\c1ccc(O)c(O)c1`: the inhibition result (in the test on CL1-5; in test [1]) was “Active” each time. Besides, the inhibition result (in the test with NCI-H1975; in test [2]) was “inactive” each time.
For the compound `COc1cc(/C=C/C(=O)/C=C(O)/C=C/c2ccc(OCC(=O)Nc3ccccc3)c(OC)c2)ccc1OCC(=O)Nc1ccccc1`, the inhibition entry (in the test on CL1-5; with NCI-H1975; in test [1]; in test [2]) was “inactive” each time.
Take `COc1cc(/C=C/C(=O)/C(CCC(=O)O)=C(O)/C=C/c2ccc(O)c(O)c2)ccc1O`: the inhibition entry (with CL1-5; with NCI-H1975; in test [1]; in test [2]) was “inactive” throughout.
As to `O=C(O)CC/C(C(=O)/C=C/c1ccc(O)c(O)c1)=C(O)\C=C\c1ccc(O)c(O)c1`, the inhibition entry (in the test with CL1-5; in the test with NCI-H1975; in test [1]; in test [2]) was “inactive” each time.
`CCOC(=O)CCCOc1ccc(/C=C/C(=O)/C(CCC(=O)OCC)=C(O)/C=C/c2ccc(OCCCC(=O)OCC)c(OC)c2)cc1OC`: the inhibition result (in the test with CL1-5; with NCI-H1975; in test [1]; in test [2]) was “inactive” throughout.
As for `COC(=O)COc1ccc(/C=C/C(=O)/C=C(O)/C=C/c2ccc(OCC(=O)OC)c(OC)c2)cc1OC`, the inhibition entry (in the test on CL1-5; in the test with NCI-H1975; in test [1]; in test [2]) was “inactive” in each case.
In the case of `CCOC(=O)/C=C/C(C(=O)/C=C/c1ccc(O)c(O)c1)=C(O)\C=C\c1ccc(O)c(OC)c1`, the inhibition result (in the test on CL1-5; in the test on NCI-H1975; in test [1]; in test [2]) was “inactive” each time.
On to `COc1cc(OC)c(OC)cc1/C=C/C(O)=C/C(=O)/C=C/c1ccc(OC)c(OC)c1`, for which the inhibition result (in the test on CL1-5; in the test with NCI-H1975; in test [1]; in test [2]) was “Active” each time.
Take `COc1cc(/C=C/C(=O)/C=C(O)/C=C/c2ccc(OCC(=O)O)c(OC)c2)ccc1OCC(=O)O`: the inhibition result (in the test with CL1-5; in the test with NCI-H1975; in test [1]; in test [2]) was “inactive” each time.
Take `CCOC(=O)CC/C(C(=O)/C=C/c1ccc(OC)c(OC)c1)=C(O)\C=C\c1ccc(O)c(OC)c1`: the inhibition result (in the test with CL1-5; in the test with NCI-H1975; in test [1]; in test [2]) was “Active” in each case.
Regarding `COc1cc(/C=C/C(=O)/C=C(O)/C=C/c2cc(O)c(OC)c(OC)c2)cc(O)c1OC`, the inhibition entry (in the test on CL1-5; with NCI-H1975; in test [1]; in test [2]) was “inactive” in each case.
